# High-throughput results (PubChem)
# PLCg1 inh = inhibitors of human phospholipase C gamma1; P19174; purified PLC-gamma1, fluorogenic substrate, fluorescence; inhibition, % at 12.2 µM; hit rate 0.84% among 370,000
# PLCb3 inh = PLC-beta3 (human) inhibition, primary screen; hit rate 0.18% among 370,000; Purified PLC-beta3, fluorogenic substrate, fluorescence; inhibition, % at 12.2 µM; in the data active means inhibition above about 11%;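 further: 0% = median of compound wells on plate and 100% = full blocker control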
# Arr AP2 block = human beta-arrestin and AP2 interaction inhibition | FITC-arrestin peptide / GST-AP2 beads, flow cytometry; AP2 beta2 appendage carries R879A mutation | inhibition, % at 10 µM | AID 504490 | hit rate 0.31% among 340,000;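 active means inhibition above a set limit, near 3 SD of compounds lacking own fluorescence, cut at about 54% in these data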;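 further: plate controls were DMSO wells for no effect and 5 µM unlabelled arrestin peptide for full effect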
#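 System: GST-AP2 R879A bound to glutathione beads, E. coli-expressed. Also added: 50 nM FITC-arrestin peptide. Schedule: compound with beads 12 min RT, then probe 1 h RT. Signal: bead flow cytometry, FITC channel. Read-out basis: percent response.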
# NTR1 ag = agonists of human neurotensin receptor NTR1; NTR1-U2OS beta-arrestin-GFP spot imaging, agonist mode; hit rate 0.17% among 330,000; P30989; AID 493036; activation, % at 20 µM;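 active means activation at or above 40% of the spot to cytoplasm intensity ratio, with at least 20 cells analyzed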;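 further: 0% = DMSO without peptide and 100% = 100 nM NTR1 peptide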
# Target sequence (P30989 whole entry, looked up): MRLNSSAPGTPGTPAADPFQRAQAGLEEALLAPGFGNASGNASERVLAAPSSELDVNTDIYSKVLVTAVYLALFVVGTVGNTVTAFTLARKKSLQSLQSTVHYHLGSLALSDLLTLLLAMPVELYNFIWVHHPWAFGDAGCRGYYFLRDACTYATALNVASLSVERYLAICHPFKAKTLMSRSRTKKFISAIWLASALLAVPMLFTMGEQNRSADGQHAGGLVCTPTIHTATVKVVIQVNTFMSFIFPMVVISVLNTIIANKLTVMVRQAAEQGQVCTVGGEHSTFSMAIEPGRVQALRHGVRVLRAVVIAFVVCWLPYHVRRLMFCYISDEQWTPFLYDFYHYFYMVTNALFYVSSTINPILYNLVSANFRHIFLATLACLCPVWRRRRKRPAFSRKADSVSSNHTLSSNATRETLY
# PLCgamma1 ctr = counter-screen for PLC-beta3 inhibitors: inhibitors of human PLC-gamma1 | shares compounds with PLCg1 inh | purified PLC-gamma1, fluorogenic substrate, fluorescence | inhibition, % at 12.3 µM | hit rate 3.1% among 3,300 | AID 743258
# PLCb3 confirm = human PLC-beta3 inhibition, confirmation; shares compounds with PLCg1 inh; inhibition, % at 12.3 µM; hit rate 1% among 3,300; purified PLC-beta3, fluorogenic substrate fluorescence; in the data active means inhibition above about 11%
# An asterisk follows results filed as active; x = no result shown. Most compounds without a hit are left out; they make up all but 1.3% or so of the library. Unless noted, no stated cut-off is given here; in the data, active means inhibition above about 9.5%; inactive means the rest.
SMILES,PLCg1 inh,PLCb3 inh,Arr AP2 block,NTR1 ag,PLCgamma1 ctr,PLCb3 confirm
Cc1nn(C)cc1S(=O)(=O)N1CCN(Cc2ccc(F)cc2Cl)CC1,0.5,11.8*,0.5,-1.3,-1.8,-2.2
CCC(C)[C@H]1CNCCN1CCc1cc(C(F)(F)F)cc(C(F)(F)F)c1 (stereo partly drawn),10.8*,7.2,0.1,37.7,-11.4,-4.2
Cc1nn(CCC(=O)NNC(=O)Nc2ccccc2)c(C)c1[N+](=O)[O-],2.5,3.1,x,x,x,x
CCOC(=O)[C@@]12CCCC3=C1N(CCC3)C(=O)[C@H]2CC(=O)NCCCN1CCCC1=O,-0.7,-0.6,x,x,x,x
Cc1cccc(C2(c3cccc(C)c3)OC(=O)c3ccccc32)c1,14.2*,8.6,12.2,6.0,-2.5,-2.7
CCN(C[C@H]1[C@@H](c2ccc(C3=CCCC3)cc2)[C@H](CO)N1C(=O)c1cccnc1)S(=O)(=O)c1ccccc1[N+](=O)[O-],0.1,0.0,x,x,x,x
C#CCN1CC(N(C)CCOC(=O)CSc2ccccc2)CS1(=O)=O (stereo not drawn),2.5,2.3,x,x,x,x
Nc1ncnc2c1ncn2[C@@H]1O[C@H](COP(=O)(O)O)[C@@H](O)[C@H]1O,39.0*,-0.6,8.5,2.0,47.8*,-0.7
Cc1ccc(/C=C/C(=O)O)cc1S(=O)(=O)NC1CCS(=O)(=O)C1 (stereo not drawn),11.2*,8.3,50.4,-0.5,-0.5,1.2
CCOc1ccc(N(CC(=O)Nc2c(C)n(C)n(-c3ccccc3)c2=O)S(=O)(=O)c2cc(OC)ccc2OC)cc1,0.3,0.1,x,x,x,x
COc1ccc(CCNC(=O)C2CC(=O)N(C3CCCCC3)C2)cc1OC (stereo not drawn),11.2*,-2.0,-10.1,-0.6,-0.6,0.3
COC(=O)[C@@]12CCCCC3=C1N(CCC3)C(=O)[C@H]2CC(=O)NCCCN1CCCC1=O,-0.6,0.7,x,x,x,x
CC1Cn2c(Cc3ccccc3)nnc2S1 (stereo not drawn),8.0,14.3*,x,x,-1.2,3.1
O=C(NC1=NC2(C=C3CCCCC3n3c(=O)n(-c4ccccc4)c(=O)n32)CN1CC1CC1)c1ccccc1 (stereo not drawn),-4.1,-6.0,x,x,x,x
O=S(=O)(NCCOCCNS(=O)(=O)c1ccccc1)c1ccccc1,11.0*,4.9,14.6,-2.5,6.3,-1.5
O=C(NCCCO)Nc1ccc2nc(-c3ccco3)c(-c3ccco3)nc2c1,x,x,x,0.2,x,x
C#CCOn1c(-n2nc(C)cc2C)nc2ccccc2c1=O,10.3*,-3.0,-18.9,1.6,-1.7,-3.3
CN[C@H]1C[C@H]2c3[nH]c4c(-c5cccc(C)c5)cccc4c3CCN2C(=O)[C@H]1[C@H](C)O,-48.0,-66.8,x,x,x,x
COc1c(Cl)cc(Br)c(OC)c1C(=O)NC(=O)Nc1nc(C)cc(C)n1,10.8*,0.8,-2.3,1.5,-1.8,-0.8
Cc1ccccc1NC(=O)CNc1ccc(Cl)c(C(F)(F)F)c1,12.6*,16.2*,4.2,-1.3,3.3,7.1
CCCCn1c(=O)n(CC(=O)Nc2ccc(OC)c(Cl)c2)c(=O)c2c1nc(CO)n2CCC,9.7*,5.9,17.5,-0.1,13.3*,7.5
CC(CCc1ccccc1)NC(=O)c1cccs1 (stereo not drawn),4.3,11.9*,-0.8,0.8,-2.1,1.1
O=S1(=O)CC(N2CCCC2)CN1Cc1cn(Cc2ccc(C(F)(F)F)cc2)nn1 (stereo not drawn),-0.8,2.1,x,x,x,x
O=C(O)c1cccc(NC(=O)c2ccccc2)c1,11.3*,8.1,-9.0,x,-2.4,1.3
O=C1N(c2ccccc2)CC2CC(c3ccccc3)N3CCCC123 (stereo not drawn),-1.6,-4.7,x,x,x,x
SMILES,PLCg1 inh,PLCb3 inh,Arr AP2 block,NTR1 ag,PLCgamma1 ctr,PLCb3 confirm
CC1Cn2c(CCc3ccccc3)nnc2S1 (stereo not drawn),0.4,-2.1,34.7,0.2,x,x
Nc1ncnc2c1ncn2[C@@H]1O[C@H](COP(=O)(O)OP(=O)(O)OP(=O)(O)O)[C@@H](O)[C@H]1O,39.5*,1.1,-0.3,-0.3,54.4*,1.2
COC(=O)[C@@H]1CCCN1C(=O)[C@@H](NC(=O)OC(C)(C)C)C(C)C,8.4,14.1*,-4.7,-0.3,-3.9,1.3
O=C(CSc1nccn1Cc1ccco1)Nc1ccc(F)cc1,1.4,-4.9,-9.8,-0.2,x,x
O=C(COC(=O)c1ccc(Br)cc1)NCC1CCCO1 (stereo not drawn),4.6,11.6*,2.9,-2.7,6.3,0.0
Cc1ccc(CNC(=O)C2CCC(=O)N2Cc2ccc(C)cc2)cc1 (stereo not drawn),0.9,-5.4,-22.1,0.3,x,x
